Here are results for two compounds from publication PMC9054602 (RSC Advances, 2020).

The test system of experiment [1] is PRRSV GD-XH strain. The experiment can be described thus: Antiviral activity by indirect immunofluorescence assay. Type of experiment: cell-based, porcine reproductive and respiratory syndrome virus. The conditions noted are these: MARC-145 cells; for EC50: Porcine reproductive and respiratory syndrome virus, MARC145, PRRSV GD-XH (0.05 MOI), IFA at 48 hpi; for Selectivity index (SI): ratio of CC50 to EC50, PRRSV GD-XH.

The test system of experiment [2] is PRRSV CH-1a strain. The experiment is described as follows: Antiviral activity by IFA, PRRSV CH-1a in MARC-145 cells. The note with it: Porcine reproductive and respiratory syndrome virus, MARC145. Type of experiment: cell-based. The essentials:
(§1)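 MARC-145 monolayers infected at 0.05 MOI for 2 h at 37 °C. Inoculum removed and fresh medium with serial compound concentrations added. Cells then fixed in 4% paraformaldehyde, permeabilized with Triton X-100, blocked with BSA and stained for N protein (mAb 4A5, 1:400, 4 °C overnight), with Alexa 568 secondary and DAPI. Red and blue ODs digitized; protection % derived against DMSO wells. EC50 by nonlinear regression; three independent experiments.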

The test system of experiment [3] is PRRSV VR2332 strain. The experiment is described as follows: Antiviral activity by IFA, PRRSV VR2332 in MARC-145 cells. Format: cell-based. The note with it: Porcine reproductive and respiratory syndrome virus, MARC145. In short, it runs like this: as §1
The subject of experiment [4] is PRRSV NADC30-like strain. The experiment is described as follows: Antiviral activity by IFA, PRRSV NADC30-like in MARC-145 cells. Type of experiment: cell-based. The note with it: Porcine reproductive and respiratory syndrome virus, MARC145. In short, it runs like this:
as §1

Some results are limits rather than exact numbers.

As usually defined, the EC50 is the concentration giving half of the maximal effect. A high value points to a need for much substance. With `NC(=O)c1ncn([C@@H]2O[C@H](CO)[C@@H](O)[C@H]2O)n1` [Ribavirin], the EC50 turned out to be 23.7 ± 3.1 µM in experiment [1], 31.5 ± 2.8 µM in experiment [2], 22.3 ± 3.1 µM in experiment [3] and 16.8 ± 2.1 µM in experiment [4]. In experiment [1], the “Selectivity index (SI)” value was over 27.
In the case of `C[C@H]1[C@H](C)CC[C@]2(C(=O)O)CC[C@]3(C)C(=CC[C@@H]4[C@@]5(C)CC[C@H](O)C(C)(C)[C@@H]5CC[C@]43C)[C@H]12` [UA, Ursolic acid], the EC50 in experiment [1] stood at 8.03 ± 0.93 µM; in experiment [2] it was 11.3 ± 0.78 µM; in experiment [3], 5.66 ± 0.52 µM; in experiment [4], 5.03 ± 0.35 µM. In addition, the “Selectivity index (SI)” value in experiment [1] is 8.1.
